For assay [1], the target named is 72 kDa type IV collagenase (Homo sapiens, UniProt P08253). The assay is described as follows: Inhibition of human MMP2. In a few lines: (§1)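 Human pro-enzymes activated with 2 mM APMA at 37 °C (MMP-2 30 min; MMP-3, MMP-8 1 h), then preincubated 30 min at 37 °C with inhibitor diluted from 10^-3 to 10^-6 M. Substrates: Mca-RPKPYA-Nva-WMK(Dnp)-NH2 for MMP-3; Dnp-Pro-Cha-Gly-Cys(ME)-His-Ala-Lys(Nma)-NH2 for MMP-2 and MMP-8. Incubated 6 h at 37 °C; fluorescence read at ex 340/em 440 nm. Triplicates; IC50 from 3 central linear points.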
72 kDa type IV collagenase, sequence (P08253 whole entry): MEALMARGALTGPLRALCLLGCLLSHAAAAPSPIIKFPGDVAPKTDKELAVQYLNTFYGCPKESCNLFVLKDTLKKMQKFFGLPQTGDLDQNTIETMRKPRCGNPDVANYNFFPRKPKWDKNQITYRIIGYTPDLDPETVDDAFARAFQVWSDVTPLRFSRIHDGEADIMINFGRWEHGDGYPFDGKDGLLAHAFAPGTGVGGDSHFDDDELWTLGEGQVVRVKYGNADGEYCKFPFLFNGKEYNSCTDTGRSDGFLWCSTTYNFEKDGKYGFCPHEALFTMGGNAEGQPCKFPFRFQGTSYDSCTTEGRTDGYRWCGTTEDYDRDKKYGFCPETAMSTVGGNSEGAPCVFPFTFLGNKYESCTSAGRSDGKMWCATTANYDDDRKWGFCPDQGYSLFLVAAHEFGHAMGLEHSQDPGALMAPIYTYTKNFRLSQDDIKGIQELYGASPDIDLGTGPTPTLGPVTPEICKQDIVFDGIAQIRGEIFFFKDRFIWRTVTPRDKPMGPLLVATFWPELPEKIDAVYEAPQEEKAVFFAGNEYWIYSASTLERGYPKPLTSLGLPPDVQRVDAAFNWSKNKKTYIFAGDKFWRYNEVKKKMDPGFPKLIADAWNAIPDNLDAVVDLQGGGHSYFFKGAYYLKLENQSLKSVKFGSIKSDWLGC

The species named for assay [2] is Oryctolagus cuniculus. In words: (§2) Reduction of IL1-beta plus […]-induced proteoglycan degradation in rabbit articular cartilage at 200 uM relative to control. Type of assay: functional. In a few lines: (§3)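 Rabbit articular cartilage fragments were prelabelled with 35SO4 and washed. They were then cultured 24 h with 1 ng/mL rmIL-1β, with or without compound, and moved to 5×10^-4 M APMA for another 24 h. Fragments were digested with papain, and the % radioactivity released to the medium was counted. Means ± sem, n = 8/group; ANOVA with Dunnett's test.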

The test system of assay [3] is SW1353. In words: Inhibition of IL-1-beta-induced MMP13 production in human SW1353 cells at 50 uM. The assay is classed as functional, cell-based. In a few lines: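 SW-1353 human chondrosarcoma cells grown to confluence in Ham's F12 with 10% FBS, then serum-free medium with 0.1% BSA for 24 h. Cells pretreated 30 min with DMSO vehicle or compound (6×10^-6 to 5×10^-5 M), then stimulated with rmIL-1β 10 ng/mL for 24 h. Total secreted MMP-13 (pro plus mature) in medium measured by ELISA.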

Assay [4] addresses Collagenase 3 (Homo sapiens, UniProt P45452). The assay is described as follows: Inhibition of human MMP13. In a few lines: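 Human pro-MMP-13 (2 µg/mL in developing buffer) activated with 2 mM APMA for 1 h at 37 °C, then stopped on ice. Enzyme preincubated 30 min at 37 °C with compound (serial 1/10 dilutions from DMSO stocks), then incubated 6 h at 37 °C with fluorogenic substrate Dnp-Pro-Cha-Gly-Cys(ME)-His-Ala-Lys(Nma)-NH2. Fluorescence read at ex 340/em 440 nm, in triplicate. IC50 from 3 points in the linear range of % control fluorescence.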

Assay [5] concerns the target Neutrophil collagenase (Homo sapiens, UniProt P22894). The assay is described as follows: Inhibition of human MMP8. In a few lines:
as §1

Assay [6] addresses Stromelysin-1 (Homo sapiens, UniProt P08254). The assay is described as follows: Inhibition of human MMP3. In a few lines: as §1
The species named for assay [7] is Oryctolagus cuniculus. The assay is described as follows: (§4) Inhibition of IL1-beta plus […]-induced proteoglycan degradation in rabbit articular cartilage at 100 uM relative to control. Type of assay: functional. In a few lines:
(§5)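 Rabbit articular cartilage fragments prelabeled with 35SO4 and washed. Incubated 24 h with or without 1 ng/mL rmIL-1β, with or without compound. Fragments then moved to 5×10^-4 M APMA for 24 h and digested in papain. Radioactivity counted by liquid scintillation. Degradation = media cpm/(media + tissue cpm) ×100. Means ± sem, n = 8/group.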

A short description of assay [8]: Inhibition of IL-1-beta-induced collagen degradation in rabbit articular cartilage at 100 uM in presence of plasmin relative to control. Type of assay: functional, Oryctolagus cuniculus. Details: scale not given: the % may be the effect or the level left. In a few lines: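 Non-radiolabeled rabbit articular cartilage fragments cultured 48 h with or without 10 ng/mL IL-1β plus 0.1 U/mL EACA- and Lys-free plasmin, with or without compound. Media and tissue hydrolyzed in 6 M HCl at 110 °C for 12 h. Hydroxyproline measured colorimetrically; degradation = media OH-Pro/(media + tissue OH-Pro) ×100. Means ± sem, n = 8/group; ANOVA with Dunnett's test.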

The nature of assay [9]: as §4. The assay is classed as functional, Oryctolagus cuniculus. More on the design: scale not given: the % may be the effect or the level left. In a few lines: as §5
The nature of assay [10]: as §2. More on the design: scale not given: the % may be the effect or the level left. Type of assay: functional, Oryctolagus cuniculus. In a few lines:
as §3

Calls of active or inactive are those of the source. The calls are words filed in the database; no cut-off is given here.

Stromelysin-1, sequence (P08254 whole entry): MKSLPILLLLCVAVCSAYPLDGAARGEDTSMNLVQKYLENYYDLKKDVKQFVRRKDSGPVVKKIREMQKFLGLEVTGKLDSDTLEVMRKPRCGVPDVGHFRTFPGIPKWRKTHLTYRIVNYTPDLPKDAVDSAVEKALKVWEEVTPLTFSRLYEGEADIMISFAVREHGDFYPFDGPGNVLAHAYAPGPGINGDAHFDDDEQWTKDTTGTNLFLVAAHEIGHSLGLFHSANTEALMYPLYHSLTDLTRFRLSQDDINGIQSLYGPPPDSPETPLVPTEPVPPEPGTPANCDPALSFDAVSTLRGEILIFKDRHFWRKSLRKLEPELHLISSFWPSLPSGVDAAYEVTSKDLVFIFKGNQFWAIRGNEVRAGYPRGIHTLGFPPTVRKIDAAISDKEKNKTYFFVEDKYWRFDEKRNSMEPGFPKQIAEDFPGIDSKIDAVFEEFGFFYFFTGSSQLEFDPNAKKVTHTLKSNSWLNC
Neutrophil collagenase, sequence (P22894 whole entry): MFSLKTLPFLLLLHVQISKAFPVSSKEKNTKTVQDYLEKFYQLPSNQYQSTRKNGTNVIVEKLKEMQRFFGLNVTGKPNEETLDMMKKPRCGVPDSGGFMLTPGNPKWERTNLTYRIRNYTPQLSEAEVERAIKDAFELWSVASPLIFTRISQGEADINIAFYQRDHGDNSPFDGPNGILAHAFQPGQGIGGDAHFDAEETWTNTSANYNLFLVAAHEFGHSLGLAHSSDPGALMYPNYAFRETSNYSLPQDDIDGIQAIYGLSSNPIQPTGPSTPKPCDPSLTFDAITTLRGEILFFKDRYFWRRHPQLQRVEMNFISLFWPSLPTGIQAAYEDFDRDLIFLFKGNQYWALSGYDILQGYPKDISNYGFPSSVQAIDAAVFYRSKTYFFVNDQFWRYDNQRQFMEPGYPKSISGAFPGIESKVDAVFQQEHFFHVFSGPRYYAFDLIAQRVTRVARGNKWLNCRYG

Turning to `C[C@@]1(O)c2cccc(O)c2C(=O)C2=C(O)[C@]3(O)C(=O)C(C(N)=O)=C(O)[C@@H]([N+](C)(C)C)C3CC21` (stereo partly specified), the IC50 in assay [1] is 140 µM; in [4] it was 120 µM; in [5], 110 µM; in [6] it was 150 µM. The outcome in assay [2] and in [3] was inactive.
As for `C[C@H]1c2cccc(O)c2C(=O)C2=C(O)[C@]3(O)C(=O)C(C(N)=O)=C(O)[C@@H]([N+](C)(C)C)C3[C@H](O)C21.[I-]` (stereo partly specified), the half-inhibitory concentration (IC50) in [1] was 7.7 µM; in assay [4] it was 4.9 µM; in assay [5], 11 µM; in [6] it was 81 µM. Also, the outcome in assay [7] and in assay [3] was inactive. For the same compound, the Activity in [8] amounted to 66%.
Turning to `C[C@H]1c2cccc(O)c2C(=O)C2=C(O)[C@]3(O)C(=O)C(C(N)=O)=C(O)[C@@H](N(C)C)[C@@H]3C(O)[C@@H]21.O` (single isomer, unassigned) [DOXYCYCLINE], the half-inhibitory concentration (IC50) is 24 µM in assay [1], 40 µM in assay [4], 31 µM in assay [5] and 25 µM in [6]. Moreover, the Activity worked out at 8% in assay [9] and 89% in assay [8]. In [3], the result was Active.
As for `CN(C)[C@@H]1C(O)=C(C(N)=O)C(=O)[C@@]2(O)C(O)=C3C(=O)c4c(O)cccc4[C@@](C)(O)[C@H]3C[C@@H]12` [TETRACYCLINE], the 50% inhibitory concentration (IC50) in [1] was 220 µM; in assay [4] it was 180 µM; in assay [5] it was 180 µM; in [6] it was 140 µM. Further, the Activity in assay [10] was 29%. The result in [3] was Active.

The record behind these values is ChEMBL document CHEMBL1147035, “Synthesis and in vitro evaluation of targeted tetracycline derivatives: effects on inhibition of matrix metalloproteinases” (Bioorg Med Chem, 2007).
